Laboratory results: PMC4814157 (ACS chemical biology, 2011)
Changes are numbered by the printed parent chain. Entries after “also recorded” stand apart in the source; their conditions may differ.

What was measured:
Scp1 [1] = target: T1, Scp1 (Homo sapiens, UniProt Q9GZU7); assay: pNPP assay of Scp1 phosphatase activity; type: biochemical
T1 sequence (Q9GZU7 77-256): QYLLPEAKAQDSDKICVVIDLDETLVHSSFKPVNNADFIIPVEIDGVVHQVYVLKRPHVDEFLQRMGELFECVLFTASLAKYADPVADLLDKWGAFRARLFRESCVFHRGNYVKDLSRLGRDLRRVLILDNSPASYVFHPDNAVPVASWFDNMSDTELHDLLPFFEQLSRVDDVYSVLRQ

Scp1 [2] = target: T1, Scp1; assay: Malachite green assay with CTD-derived phosphorylated peptide; type: biochemical
In short: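 Human Scp1 (residues 77–256, E. coli BL21(DE3)-expressed, Ni-NTA purified), 5 ng, acting on a 17-mer Ser5-phosphorylated CTD peptide. Reaction ran 3 min at 37 °C, was quenched with malachite green reagent, and read at 620 nm. IC50 used substrate near Km with 0–100 µM inhibitor. Km came from peptide at 0.01–0.4 mM; Ki from peptide titrations without and with inhibitor.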

Scp1 [3] = target: T1, Scp1; assay: Differential scanning fluorimetry, thermal stability of Scp1; type: binding; details: 20 µM protein, 100 µM rabeprazole; 57.8 °C in absence of compound
Scp1 F106E mutant = assay: pNPP assay, Scp1 F106E mutant; type: biochemical, human
In short: (§1)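 Point mutants of human Scp1 (residues 77–256; E. coli BL21(DE3), Ni-NTA purified), 50 ng each. Each was preincubated with inhibitor 10 min at RT in pH 5.5 Tris-acetate buffer with 10 mM MgCl2, 0.02% Triton X-100, 1% DMSO. pNPP near Km was added and hydrolysis ran 10–15 min at 37 °C. Reactions were quenched with 0.25 N NaOH and read at 410 nm. IC50 was fitted from concentration–response curves (0–100 µM inhibitor).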

Scp1 V127A mutant = target: T2, Scp1 V127A mutant (Homo sapiens, UniProt Q9GZU7, V127A); assay: pNPP assay, Scp1 V127A mutant; type: biochemical
T2 sequence (Q9GZU7 77-256 V127A): T1 sequence (Q9GZU7 77-256) with V51A
In short: as §1

Scp1 K157A mutant = target: T3, Scp1 K157A mutant (Homo sapiens, UniProt Q9GZU7, K157A); assay: pNPP assay, Scp1 K157A mutant; type: biochemical
T3 sequence (Q9GZU7 77-256 K157A): T1 sequence (Q9GZU7 77-256) with K81A
In short: as §1

Scp1 L155A mutant = target: T4, Scp1 L155A mutant (Homo sapiens, UniProt Q9GZU7, L155A); assay: pNPP assay, Scp1 L155A mutant; type: biochemical
T4 sequence (Q9GZU7 77-256 L155A): T1 sequence (Q9GZU7 77-256) with L79A
In short: as §1

[4] = tested on: Scp1 Tyr158 to Ala mutant; assay: pNPP assay, Scp1 Tyr158 to Ala mutant; type: biochemical, human
In short: as §1

S. pombe Fcp1 = target: T5, S. pombe Fcp1 (Schizosaccharomyces pombe, UniProt Q9P376); assay: pNPP assay, concentration-response on Fcp1; type: biochemical; details: up to 0.1 mM rabeprazole, substrate comparable to Km
T5 sequence (Q9P376 148-641): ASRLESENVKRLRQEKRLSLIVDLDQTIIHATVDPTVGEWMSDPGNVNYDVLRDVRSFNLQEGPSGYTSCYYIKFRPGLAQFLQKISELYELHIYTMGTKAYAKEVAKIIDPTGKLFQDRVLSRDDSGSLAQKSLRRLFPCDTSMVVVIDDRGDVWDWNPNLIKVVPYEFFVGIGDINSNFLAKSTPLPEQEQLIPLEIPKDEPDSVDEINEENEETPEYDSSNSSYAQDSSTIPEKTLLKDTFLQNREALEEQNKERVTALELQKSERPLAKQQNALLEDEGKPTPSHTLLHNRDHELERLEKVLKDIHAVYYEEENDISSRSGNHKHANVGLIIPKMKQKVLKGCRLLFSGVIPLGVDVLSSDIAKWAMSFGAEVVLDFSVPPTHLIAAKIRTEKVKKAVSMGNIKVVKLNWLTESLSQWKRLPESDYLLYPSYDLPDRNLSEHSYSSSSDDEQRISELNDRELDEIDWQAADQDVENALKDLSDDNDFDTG

human Dullard = target: T6, human Dullard (Homo sapiens, UniProt O95476); assay: pNPP assay, concentration-response on Dullard; type: biochemical; details: up to 0.1 mM rabeprazole, substrate comparable to Km
T6 sequence (O95476 46-244): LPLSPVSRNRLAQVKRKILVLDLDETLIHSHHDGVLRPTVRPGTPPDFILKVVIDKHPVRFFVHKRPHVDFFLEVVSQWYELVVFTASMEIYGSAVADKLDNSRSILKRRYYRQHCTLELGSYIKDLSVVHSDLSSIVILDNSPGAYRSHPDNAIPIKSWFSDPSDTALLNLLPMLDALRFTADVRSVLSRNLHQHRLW

[5] = target: T7, bacteriophage λ Ser/Thr phosphoprotein phosphatase (λPPase) (Escherichia phage lambda, UniProt P03772); assay: Inhibition of λPPase; type: biochemical; details: up to 1 mM concentration (data not shown)
T7 sequence (P03772 1-221): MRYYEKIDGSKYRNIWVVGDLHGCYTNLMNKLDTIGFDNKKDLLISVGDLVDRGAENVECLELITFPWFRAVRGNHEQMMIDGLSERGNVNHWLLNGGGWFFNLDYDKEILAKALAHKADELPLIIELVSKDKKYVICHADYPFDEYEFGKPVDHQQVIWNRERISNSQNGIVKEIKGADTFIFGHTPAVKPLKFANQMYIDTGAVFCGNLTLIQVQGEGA

Scp1 [6] = target: T1, Scp1; assay: Concentration-response assay of rabeprazole analogues on Scp1; type: biochemical

What does the source list for `COCCCOc1ccnc(C[S+]([O-])c2nc3ccccc3[nH]2)c1C` (stereo not drawn) [rabeprazole]?
IC50 (Scp1 [1]): 4 ± 0.7 µM; mechanism of inhibition (Scp1 [1]; against pNPP): mixed inhibitor; Ki′ (Scp1 [1]; pNPP as the substrate, steady-state kinetics): 10 ± 2 µM; IC50 (Scp1 [2]): 9 ± 3 µM; Ki (Scp1 [2]): 5 ± 1 µM; mechanism of inhibition (Scp1 [2]; CTD-derived phosphorylated peptide as the substrate): competitive inhibitor; melting temperature of Scp1 in the presence of the compound (Scp1 [3]): 59.1 °C; increase of IC50 versus wildtype Scp1 (Scp1 F106E mutant): at least 10 fold; change of IC50 versus wildtype Scp1 (Scp1 V127A mutant): moderately increased IC50; change of IC50 versus wildtype Scp1 (Scp1 K157A mutant): moderately increased IC50; change of IC50 versus wildtype Scp1 (Scp1 L155A mutant): moderately increased IC50; loss of inhibition versus wildtype Scp1 [4]: at least 10 fold; inhibition of Fcp1 (S. pombe Fcp1): no inhibition; inhibition of Dullard (human Dullard): no inhibition; inhibition of λPPase [5]: no inhibition

`Cc1c(OCC(F)(F)F)ccnc1C[S+]([O-])c1nc2ccccc2[nH]1` (stereo not drawn) [lansoprazole] was tested. Which “inhibition of Scp1” value (Scp1 [6]) did it give?
Its value is “no inhibition; also recorded: does not inhibit”.

Which “inhibition of Scp1” value (Scp1 [6]) does the source give for `COCCCOc1cc[n+]([O-])c(C[S+]([O-])c2nc3ccccc3[nH]2)c1C` (stereo not drawn) [Rabeprazole N-oxide] here?
The value was “no inhibition”.

`COCCCOc1ccnc(CS(=O)(=O)c2nc3ccccc3[nH]2)c1C` [Rabeprazole sulfone] was tested. Which “inhibition of Scp1” value (Scp1 [6]) did it give?
Its value is “did not show any inhibition”.
